# Measurements reported in ChEMBL document CHEMBL1144782, “Isoindolo[2,1-a]quinoxaline derivatives, novel potent antitumor agents with dual inhibition of tubulin polymerization and topoisomerase I” (2008).
# How the values were obtained:
# Type in all cases: functional
# CCRF-CEM [1] = experiment: Antitumor activity against human CCRF-CEM cells
# Procedure, shortened: (§1)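 Run by the NCI in its in vitro disease-oriented screen of about 60 human tumour cell lines. For each line it reports pGI50 (50% net growth inhibition), pTGI (total growth inhibition) and pLC50 (50% net cell death), each as –log molar concentration. Where an effect was not reached within the tested range, the highest tested concentration was used.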
# MCF7 [2] = experiment: Growth inhibition of human multidrug-resistant MCF7 cells after 72 hrs by MTT assay; settings: MCF7, 72 h
# Procedure, shortened: (§2)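 Growth inhibition by MTT after 72 h incubation. Resistant sublines: LoVoDoxo and MCF-7 MDR were kept in 0.1 µg/mL doxorubicin; CEMVbl-100 was selected against vinblastine. GI50 given as mean ± SEM of three independent experiments. Resistance index is resistant-line GI50 over parental GI50.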
# A498 = experiment: Antitumor activity against human A498 cells; procedure, shortened: as §1
# OVCAR-4 = experiment: Antitumor activity against human OVCAR4 cells; procedure, shortened: as §1
# OVCAR-3 = experiment: Antitumor activity against human OVCAR-3 cells; procedure, shortened: as §1
# MCF7 [3] = experiment: Growth inhibition of human MCF7 cells after 72 hrs by MTT assay; settings: MCF7, 72 h; procedure, shortened: as §2
# SF-539 = experiment: Antitumor activity against human SF539 cells; procedure, shortened: as §1
# PC-3 = experiment: Antitumor activity against human PC3 cells; procedure, shortened: as §1
# CCRF-CEM [4] = experiment: Growth inhibition of human vinblastine-resistant CEM cells after 72 hrs by MTT assay; procedure, shortened: as §2
# NCI-H226 = experiment: Antitumor activity against human NCI-H226 cells; procedure, shortened: as §1
# A549 = experiment: Antitumor activity against human A549 cells; procedure, shortened: as §1
# [5] = Antitumor activity against human […] cells; procedure, shortened: as §1
# MDA-MB-435 = experiment: Antitumor activity against human MDA-MB-435 cells; procedure, shortened: as §1
# SNB-75 = experiment: Antitumor activity against human SNB75 cells; settings: Homo sapiens, SNB-75; procedure, shortened: as §1
# OVCAR-5 = experiment: Antitumor activity against human OVCAR5 cells; procedure, shortened: as §1
# [6] = Antitumor activity against human NCI-H322 cells; procedure, shortened: as §1
# COLO 205 = experiment: Antitumor activity against human COLO205 cells; procedure, shortened: as §1
# SK-MEL-28 = experiment: Antitumor activity against human SKMEL28 cells; procedure, shortened: as §1
# TK-10 = experiment: Antitumor activity against human TK10 cells
# Procedure, shortened: (§3)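 NCI 60-cell-line screen. Parameters were GI50 (50% net growth inhibition), TGI and LC50, each reported as –log molar concentration. Where an effect was not reached within the tested range, the highest tested concentration was used in the calculation.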
# HOP-62 = experiment: Antitumor activity against human HOP62 cells; procedure, shortened: as §1
# SF-268 [7] = experiment: Cell viability against human SF268 cells at 10 uM
# HCT-15 = experiment: Antitumor activity against human HCT15 cells; procedure, shortened: as §1
# HCT-116 = experiment: Antitumor activity against human HCT116 cells; procedure, shortened: as §1
# MCF7 [8] = experiment: Cell viability against human MCF7 cells at 10 uM
# U-251 = experiment: Antitumor activity against human U251 cells; procedure, shortened: as §3
# HT-29 = experiment: Antitumor activity against human HT29 cells; procedure, shortened: as §1
# NCI-H460 [9] = experiment: Antitumor activity against human NCI-H460 cells; procedure, shortened: as §1
# CCRF-CEM [10] = experiment: Resistance index, Ratio of GI50 for human vinblastine-resistant CEM cells to GI50 for human CEM cells
# HCC 2998 = experiment: Antitumor activity against human HCC2998 cells; procedure, shortened: as §1
# MOLT-4 = experiment: Antitumor activity against human MOLT4 cells; procedure, shortened: as §1
# SNB-19 = experiment: Antitumor activity against human SNB19 cells; procedure, shortened: as §1
# UACC-257 = experiment: Antitumor activity against human UACC257 cells; procedure, shortened: as §3
# NCI-H460 [11] = experiment: Cell viability against human NCI-H460 cells at 10 uM
# SF-268 [12] = experiment: Antitumor activity against human SF268 cells; procedure, shortened: as §1
# SW-620 = experiment: Antitumor activity against human SW620 cells; procedure, shortened: as §3
# SK-MEL-2 = experiment: Antitumor activity against human SKMEL2 cells; procedure, shortened: as §1
# EKVX = experiment: Antitumor activity against human EKVX cells; procedure, shortened: as §1
# NCI/ADR-RES = experiment: Antitumor activity against human NCI/ADR-RES cells; procedure, shortened: as §1
# OVCAR-8 = experiment: Antitumor activity against human OVCAR8 cells; procedure, shortened: as §1
# IGROV-1 = experiment: Antitumor activity against human IGROV1 cells; procedure, shortened: as §1
# T47D = experiment: Antitumor activity against human T47D cells; procedure, shortened: as §3
# [13] = read-out: Log LC50 (the source's name) (converted)
structure (smiles),measurement,setting,value
Cc1cccc2c1[nH]c(=O)c1c3ccccc3cn21,GI50,CCRF-CEM [1],1.2 µM
same,LC50,CCRF-CEM [1],74.1 µM
same,TGI,CCRF-CEM [1]; read-out: pTGI (converted),12.6 µM
same,GI50,MCF7 [2],8.1 µM
same,GI50,A498,16.2 µM
same,CC50,A498; [13],> 100 µM
same,TGI,A498; read-out: pTGI (converted),41.7 µM
same,GI50,OVCAR-4,6.76 µM
same,LC50 (50% net cell kill),OVCAR-4,> 100 µM
same,TGI,OVCAR-4; read-out: pTGI (converted),> 100 µM
same,GI50,OVCAR-3,4.79 µM
same,LC50 (50% net cell death),OVCAR-3,> 100 µM
same,TGI,OVCAR-3; read-out: pTGI (converted),28.2 µM
same,GI50,MCF7 [3],3.7 µM
same,GI50,SF-539,3.89 µM
same,LC50 (50% net cell kill),SF-539,40.7 µM
same,TGI,SF-539; read-out: pTGI (converted),15.8 µM
same,GI50,PC-3,3.89 µM
same,LC50 (50% net cell death),PC-3,> 100 µM
same,TGI,PC-3; read-out: pTGI (converted),44.7 µM
same,GI50,CCRF-CEM [4],3 µM
same,GI50,NCI-H226,3.24 µM
same,LC50 (50% net cell kill),NCI-H226,> 100 µM
same,TGI,NCI-H226; read-out: pTGI (converted),27.5 µM
same,GI50,A549,5.01 µM
same,CC50,A549; [13],> 100 µM
same,TGI,A549; read-out: pTGI (converted),> 100 µM
same,GI50,[5],2.4 µM
same,LC50,[5],> 100 µM
same,TGI,[5]; read-out: pTGI (converted),17.4 µM
same,GI50,MDA-MB-435,3.16 µM
same,LC50 (50% net cell death),MDA-MB-435,95.5 µM
same,TGI,MDA-MB-435; read-out: pTGI (converted),11.5 µM
same,GI50,SNB-75,30.9 µM
same,LC50,SNB-75,> 100 µM
same,TGI,SNB-75; read-out: pTGI (converted),> 100 µM
same,GI50,OVCAR-5,17.8 µM
same,LC50 (50% net cell death),OVCAR-5,> 100 µM
same,TGI,OVCAR-5; read-out: pTGI (converted),66.1 µM
same,GI50,[6],13.5 µM
same,LC50 (50% net cell death),[6],> 100 µM
same,TGI,[6]; read-out: pTGI (converted),45.7 µM
same,GI50,COLO 205,7.41 µM
same,LC50,COLO 205,> 100 µM
same,TGI,COLO 205; read-out: pTGI (converted),34.7 µM
same,GI50,SK-MEL-28,6.92 µM
same,CC50,SK-MEL-28; [13],> 100 µM
same,TGI,SK-MEL-28; read-out: pTGI (converted),> 100 µM
same,GI50,TK-10,26.9 µM
same,CC50,TK-10; [13],> 100 µM
same,TGI,TK-10; read-out: pTGI (converted),87.1 µM
same,GI50,HOP-62,3.55 µM
same,LC50 (50% net cell death),HOP-62,51.3 µM
same,TGI,HOP-62; read-out: pTGI (converted),15.1 µM
same,Activity,SF-268 [7],55%
same,GI50,HCT-15,5.25 µM
same,CC50,HCT-15; [13],> 100 µM
same,TGI,HCT-15; read-out: pTGI (converted),31.6 µM
same,GI50,HCT-116,2.69 µM
same,LC50,HCT-116,33.9 µM
same,TGI,HCT-116; read-out: pTGI (converted),11.7 µM
same,Activity,MCF7 [8],27%
same,GI50,U-251,6.61 µM
same,CC50,U-251; [13],45.7 µM
same,TGI,U-251; read-out: pTGI (converted),19.5 µM
same,GI50,HT-29,2.19 µM
same,LC50,HT-29,36.3 µM
same,TGI,HT-29; read-out: pTGI (converted),13.2 µM
same,GI50,NCI-H460 [9],1.91 µM
same,CC50,NCI-H460 [9]; [13],31.6 µM
same,TGI,NCI-H460 [9]; read-out: pTGI (converted),10 µM
same,RatioGI50,CCRF-CEM [10],1.04
same,GI50,HCC 2998,4.57 µM
same,LC50,HCC 2998,40.7 µM
same,TGI,HCC 2998; read-out: pTGI (converted),16.2 µM
same,GI50,MOLT-4,1.82 µM
same,LC50,MOLT-4,20.9 µM
same,TGI,MOLT-4; read-out: pTGI (converted),5.62 µM
same,GI50,SNB-19,15.5 µM
same,CC50,SNB-19; [13],> 100 µM
same,TGI,SNB-19; read-out: pTGI (converted),47.9 µM
same,GI50,UACC-257,16.6 µM
same,LC50,UACC-257,> 100 µM
same,TGI,UACC-257; read-out: pTGI (converted),93.3 µM
same,Activity,NCI-H460 [11],2%
same,GI50,SF-268 [12],3.02 µM
same,CC50,SF-268 [12]; [13],75.9 µM
same,TGI,SF-268 [12]; read-out: pTGI (converted),8.51 µM
same,GI50,SW-620,5.75 µM
same,CC50,SW-620; [13],42.7 µM
same,TGI,SW-620; read-out: pTGI (converted),17.8 µM
same,GI50,SK-MEL-2,14.5 µM
same,LC50,SK-MEL-2,> 100 µM
same,TGI,SK-MEL-2; read-out: pTGI (converted),> 100 µM
same,GI50,EKVX,5.62 µM
same,LC50 (50% net cell kill),EKVX,> 100 µM
same,TGI,EKVX; read-out: pTGI (converted),44.7 µM
same,GI50,NCI/ADR-RES,12 µM
same,LC50,NCI/ADR-RES,> 100 µM
same,TGI,NCI/ADR-RES; read-out: pTGI (converted),34.7 µM
same,GI50,OVCAR-8,3.55 µM
same,LC50 (50% net cell death),OVCAR-8,> 100 µM
same,TGI,OVCAR-8; read-out: pTGI (converted),> 100 µM
same,GI50,IGROV-1,3.72 µM
same,CC50,IGROV-1; [13],> 100 µM
same,TGI,IGROV-1; read-out: pTGI (converted),> 100 µM
same,GI50,T47D,11.5 µM
same,LC50,T47D,> 100 µM
same,TGI,T47D; read-out: pTGI (converted),49 µM
